Reference: ChEMBL document CHEMBL3596101, “The Mechanism of Ca(2+) Movement in the Involvement of Baicalein-Induced Cytotoxicity in ZR-75-1 Human Breast Cancer Cells” (J Nat Prod, 2015)
Calls of active or inactive are those of the source. No cut-off for these calls is given here.

Tests used:
[1] = test system: ZR-75-1; test: Induction of apoptosis in human ZR-75-1 cells assessed as early apoptotic cells at 40 uM after 24 hrs by annexin V-FITC/propidium iodide staining-based flow cytometric analysis (reference value: 6.84%); format: functional
Procedure, shortened: (§1)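 ZR-75-1 cells exposed to 20–40 μM compound for 24 h, with 5 μM BAPTA-AM or NAC added first where indicated. Cells stained with Alexa Fluor 488 annexin V/PI for 15 min, at least 20000 cells analysed by flow cytometry (488 nm excitation, 530/575 nm filters). Early = annexin V+/PI−, late = annexin V+/PI+. Three independent biological replicates.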

[2] = test system: ZR-75-1; test: Effect on endoplasmic reticulum Ca2+ pump inhibitor BHQ-induced intracellular Ca2+ increase in human ZR-75-1 cells at 40 uM pretreated with BHQ followed by compound addition in presence of Ca2+ free medium; format: functional, cell-based
Procedure, shortened: (§2)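 ZR-75-1 cells loaded with 2 μM fura-2-AM for 30 min at 25 °C, then suspended in Ca2+-free medium (pH 7.4; 0.3 mM EGTA, 3 mM MgCl2). Stirred cuvette at 25 °C. Thapsigargin (1 μM) or BHQ (50 μM) given before or after 40 μM compound. Excitation 340/380 nm, emission 510 nm, read at 1 s intervals. [Ca2+]i calibrated with Triton X-100/CaCl2 then EGTA.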

[3] = test system: ZR-75-1; test: Increase in intracellular Ca2+ level in human ZR-75-1 cells at 40 uM by fura-2-AM dye-based spectrofluorophotometric analysis in presence of Ca2+ containing medium with Ca2+ chelator BAPTA-AM; format: functional, cell-based
Procedure, shortened: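 Fura-2-loaded ZR-75-1 cells treated with 5 μM BAPTA-AM, then 40 μM compound in Ca2+-containing medium (2 mM CaCl2, pH 7.4). Ratio fluorescence 340/380 nm excitation, 510 nm emission, 25 °C cuvette.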

[4] = test system: ZR-75-1; test: Induction of apoptosis in human ZR-75-1 cells assessed as increase in cleaved caspase-3 level at 20 to 40 uM after 24 hrs by Western immunoblot analysis; format: functional, cell-based
Procedure, shortened: (§3)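 Confluent ZR-75-1 cells (3 × 10^6/dish) treated with 20, 30 or 40 μM compound for 24 h. Where used, 5 μM BAPTA-AM or 5 μM NAC was added before the compound. About 50 μg lysate protein run on 10% SDS-PAGE, transferred to PVDF, probed for cleaved caspase-9/-3 and β-actin, chemiluminescence. Densitometry normalized to β-actin. Three experiments.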

[5] = test system: ZR-75-1; test: Induction of apoptosis in human ZR-75-1 cells assessed as activation of caspase-9 at 20 to 40 uM preincubated for 24 hrs followed by Ca2+ chelator BAPTA-AM addition by Western immunoblot analysis; format: functional, cell-based; procedure, shortened: as §3
[6] = test system: ZR-75-1; test: Increase in intracellular Ca2+ level in human ZR-75-1 cells at 40 uM treated for 25 secs by fura-2-AM dye-based spectrofluorophotometric analysis in presence of Ca2+ containing medium (reference value: 50 +/- 3 nM); format: functional
Procedure, shortened: (§4)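 Fura-2-loaded ZR-75-1 cells (0.5 million per 1 mL, stirred, 25 °C) in Ca2+-containing or Ca2+-free medium. Compound added at 25 s. 340/380 nm excitation, 510 nm emission at 1 s intervals, calibrated to nM. Concentration-response from baseline-subtracted area under curve (25–250 s) as % of 50 μM response in Ca2+ medium. EC50 from Hill fit. Three experiments.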

[7] = test system: ZR-75-1; test: Induction of cell death in human ZR-75-1 cells at 20 to 50 uM after 24 hrs by WST-1 assay in presence of antioxidant N-Acetylcysteine; format: functional, cell-based
Procedure, shortened: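 WST-1 viability assay in ZR-75-1 cells: 5 μM NAC added, then 20–50 μM compound in NAC-containing medium for 24 h. A450 read after 30 min WST-1 incubation and expressed as % of control. Mean ± SEM of three experiments.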

[8] = test system: ZR-75-1; test: Increase in intracellular Ca2+ level in human ZR-75-1 cells treated for 25 secs by fura-2-AM dye-based spectrofluorophotometric analysis in presence of Ca2+-free medium; format: functional, cell-based; procedure, shortened: as §4
[9] = test system: ZR-75-1; test: Induction of apoptosis in human ZR-75-1 cells assessed as early apoptotic cells at 20 uM after 24 hrs by annexin V-FITC/propidium iodide staining-based flow cytometric analysis (reference value: 6.84%); format: functional; procedure, shortened: as §1
[10] = test system: ZR-75-1; test: Induction of reactive oxygen species production in human ZR-75-1 cells at 30 uM after 24 hrs by DCFH-DA probe-based flow cytometric analysis (reference value: 3.623%); format: functional
Procedure, shortened: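 ZR-75-1 cells treated with 20–40 μM compound for 24 h, with 5 μM BAPTA-AM added first where indicated. Cells suspended at 1 × 10^6/mL, loaded with 10 μM DCFH-DA for 30 min at 37 °C. DCF read by flow cytometry (488 nm excitation, 530/30 nm filter, 10000 cells). % H2O2-positive (M1) after subtracting the baseline without probe. Three experiments.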

[11] = test system: ZR-75-1; test: Induction of apoptosis in human ZR-75-1 cells assessed as activation of caspase-3 at 20 to 40 uM preincubated for 24 hrs followed by antioxidant N-Acetylcysteine addition by Western immunoblot analysis; format: functional, cell-based; procedure, shortened: as §3
[12] = test system: ZR-75-1; test: Increase in intracellular Ca2+ level in human ZR-75-1 cells at 40 uM measured every 150 secs by fura-2-AM dye-based spectrofluorophotometric analysis in presence of Ca2+ containing medium with store-operated Ca2+ channel blocker 2-APB; format: functional, cell-based
Procedure, shortened: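 In Ca2+-containing medium (2 mM CaCl2), 2-APB (30 μM) or GF109203X (2 μM) was added 1 min before 40 μM compound to fura-2-loaded ZR-75-1 cells at 25 °C. Response = net area under curve over a 150 s interval, as % of compound alone. Mean ± SEM, n=3.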

[13] = test system: ZR-75-1; test: Induction of apoptosis in human ZR-75-1 cells assessed as late apoptotic cells at 40 uM after 24 hrs by annexin V-FITC/propidium iodide staining-based flow cytometric analysis (reference value: 2.53%); format: functional; procedure, shortened: as §1
[14] = test system: ZR-75-1; test: Increase in intracellular Ca2+ level in human ZR-75-1 cells at 40 uM treated for 90 secs post PLC inhibitor U73122 and ATP addition by fura-2-AM dye-based spectrofluorophotometric analysis in presence of Ca2+ free medium; format: functional, cell-based
Procedure, shortened: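 Performed in Ca2+-free medium with fura-2-loaded ZR-75-1 cells. Response expressed relative to 40 μM compound alone (100%). Three experiments.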

[15] = test system: ZR-75-1; test: Change in endoplasmic reticulum Ca2+ pump inhibitor thapsigargin-induced intracellular Ca2+ increase in human ZR-75-1 cells at 40 uM pretreated with thapsigargin followed by compound addition in presence of Ca2+ free medium; format: functional, cell-based; procedure, shortened: as §2
[16] = test system: ZR-75-1; test: Increase in intracellular Ca2+ level in human ZR-75-1 cells at 50 uM treated for 25 secs by fura-2-AM dye-based spectrofluorophotometric analysis in presence of Ca2+ containing medium (reference value: 50 +/- 3 nM); format: functional; details: in the assay text read “40 uM treated” for “50 uM treated”; procedure, shortened: as §4
[17] = test system: ZR-75-1; test: Increase in intracellular Ca2+ level in human ZR-75-1 cells at 40 uM measured every 150 secs by fura-2-AM dye-based spectrofluorophotometric analysis in presence of Ca2+ free medium with PKC inhibitor GF109203X; format: functional, cell-based
Procedure, shortened: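 In Ca2+-free medium, GF109203X (2 μM) was added 1 min before 40 μM compound to fura-2-loaded ZR-75-1 cells in a 25 °C cuvette. Response = net area under curve as % of compound alone. Three experiments.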

[18] = test system: ZR-75-1; test: Induction of apoptosis in human ZR-75-1 cells assessed as late apoptotic cells at 30 uM after 24 hrs by annexin V-FITC/propidium iodide staining-based flow cytometric analysis (reference value: 2.53%); format: functional; procedure, shortened: as §1
[19] = test system: ZR-75-1; test: Induction of luminal endoplasmic reticulum Ca2+ increases in human ZR-75-1 cells assessed as ratio of Ca2+ level at 40 uM by Mag-fura-2 dye-based fluorescence assay (reference value: 0.67 +/- 0.02); format: functional
Procedure, shortened: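 ZR-75-1 cells loaded with 2 μM Mag-fura-2-AM for 45 min at 37 °C, permeabilized 2 min with […] digitonin in high-K+ intracellular buffer (pH 7.2). Perfused with 0.2 mM Mg-ATP, free Ca2+ clamped at 170 nM. Ratio calibrated with ionomycin plus Ca2+ or EGTA, Kd 53 μM. Control versus 40 μM compound.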

[20] = test system: ZR-75-1; test: Inhibition of endoplasmic reticulum Ca2+ pump inhibitor BHQ-induced intracellular Ca2+ increase in human ZR-75-1 cells at 40 uM pretreated with compound followed by BHQ induction in presence of Ca2+ free medium; format: functional, cell-based; procedure, shortened: as §2
[21] = test system: ZR-75-1; test: Induction of apoptosis in human ZR-75-1 cells at 20 to 50 uM preincubated for 24 hrs followed by antioxidant N-Acetylcysteine and Ca2+ chelator BAPTA-AM addition by annexin V-FITC/propidium iodide staining-based flow cytometric analysis; format: functional, cell-based

**Q.** What does the source list for O=c1cc(-c2ccccc2)oc2cc(O)c(O)c(O)c12 [BAICALEIN]?
**A.** Activity [1]: 55.96%; Activity [2]: inactive; Activity [3]: inactive; Activity [4]: Active; Activity [5]: inactive; Activity [6]: 220 nM; Activity [7]: inactive; EC50 [8]: 35 µM; Activity [9]: 22.71%; Activity [10]: 32.663%; Activity [11]: inactive; Activity [12]: inactive; Activity [13]: 6.32%; Activity [14]: inactive; Activity [15]: inactive; Activity [16]: 220 nM; Activity [17]: inactive; Activity [18]: 1.96%; Ratio [19]: 0.875; inhibition [20]: Active; Activity [21]: inactive
